From PubChem BioAssay
In the library only some 2.2% were active in any assay of this set; here they are far more common.
G6PDH CS = L. mesenteroides G6PDH inhibitors, counter-screen for G6PDH-coupled screening assays, biochemical, Leuconostoc mesenteroides enzyme. Purified L. mesenteroides G6PDH, diaphorase/resazurin coupled fluorescence, 45 min. inhibition, % at 5 µM. actives 0.12% (n = 200,000); in the data active = inhibition above about 50%
PMI act = activators of human PMI, primary screen, biochemical, fluorescence intensity, near-Km mannose 6-phosphate; Mannose-6-phosphate isomerase (Homo sapiens), P34949; purified human PMI, coupled resazurin fluorescence, 20 min; stronger effect = higher value; 1 = vehicle control, 0 substrate-free wells; activation factor at 20 µM; actives 0.005% (n = 190,000); AID 1214, 2008;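 active = activation factor of 2 or more at 20 µM, relative to plate controls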
PMI act hi M6P = human PMI activators, high substrate, primary screen, biochemical, fluorescence intensity, near-saturating mannose 6-phosphate; coupled PMI enzyme assay, resazurin fluorescence, 20 min; stronger effect = higher value; 1 = untreated enzyme, 0 = substrate-free blank; activation factor at 20 µM; actives 0.34% (n = 190,000);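 active = activation factor of 2 or more at 20 µM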
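Material: human phosphomannose isomerase with PGI, G6PDH, diaphorase coupling enzymes / Reagent: Man-6-P substrate 1.0 mM / Dosing: single compound dose of 20 µM, 1% DMSO final / Incubation: enzyme reaction with compound 20 min at room temperature / Signal: resorufin fluorescence (Ex 544/Em 590 nm) from resazurin via diaphorase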
ROMK mod = ROMK potassium channel modulators, primary screen, cell-based, thallium flux, MLSMR library; actives 2% (n = 130,000); B-score at 10 µM; Tet-inducible ROMK, thallium flux fluorescence; actives lie on both sides;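 active = signal ratio slope over the read window, or its plate-corrected B-score, at least 3 SD from the plate mean, either direction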;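 also: B-score of the F/F0 ratio slope over 7 to 12 s after thallium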
Target sequence (P48048 whole entry, looked up): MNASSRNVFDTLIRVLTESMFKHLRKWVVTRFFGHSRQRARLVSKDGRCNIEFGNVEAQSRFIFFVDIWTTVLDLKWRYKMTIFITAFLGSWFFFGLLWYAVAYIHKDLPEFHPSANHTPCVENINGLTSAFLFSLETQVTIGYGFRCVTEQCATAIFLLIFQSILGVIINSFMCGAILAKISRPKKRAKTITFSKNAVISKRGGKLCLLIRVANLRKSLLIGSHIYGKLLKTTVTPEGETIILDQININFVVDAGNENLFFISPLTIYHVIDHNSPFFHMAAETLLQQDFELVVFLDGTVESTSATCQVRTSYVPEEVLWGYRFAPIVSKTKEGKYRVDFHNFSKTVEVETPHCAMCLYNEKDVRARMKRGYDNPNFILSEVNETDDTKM
Diaph inh CS = diaphorase inhibitors and chemical oxidizers, primary screen, counter-screen for diaphorase-coupled primary assays, biochemical, uHTS, resorufin fluorescence; diaphorase resazurin-to-resorufin fluorescence, NADH, 16 min; bacterial (C. kluyveri) enzyme, not human; inhibition, % at 20 µM; actives 0.69% (n = 190,000);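 active = primary screen inhibition at 20 µM above a set limit, cut at about 50% in these data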;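 also: plate controls were DMSO with full reaction for no effect and wells lacking NADH for full effect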
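Assay system: diaphorase enzyme from Clostridium kluyveri; Input: enzyme working solution with 0.14 U/mL diaphorase; Timing: 16 min at room temperature; Technique: resorufin fluorescence, excitation 544 nm, emission 590 nm; Benchmarks: positive control minus NADH, DMSO neutral control.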
Diaph act CS = compounds boosting diaphorase resazurin reduction – biochemical, uHTS, resorufin fluorescence, counter-screen for diaphorase-coupled primary assays, primary screen | Diaphorase/resazurin coupled assay, 16 min; stronger effect = higher value; 1 = vehicle wells, 0 = NADH-free wells | activation factor at 20 µM | actives 0.005% (n = 190,000) | AID 1229, 2008;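 active = diaphorase activity raised at least twofold by the compound at 20 µM; inactive = activation factor below 2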
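Test system: Clostridium kluyveri diaphorase, purified enzyme; input: enzyme 0.07 U/mL final; buffer or medium: 50 mM HEPES pH 7.4 with 4.542 mM MgCl2, 0.005% Tween 20; also added: 0.114 mM NADH and 0.1 mM resazurin, final amounts; schedule: 16 min enzyme reaction, ambient temperature; technique: fluorescence of resorufin, 544 nm excitation, 590 nm emission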
ROMK hit retest = ROMK channel modulator hit retest, confirmation, cell-based, thallium flux, duplicate, resupplied hits | shares compounds with ROMK mod | fluorescence ratio; stronger effect = lower value | normalized thallium flux (F/F0 slope) at 10 µM | actives 54% (n = 3,000) | AID 1917, 2009;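 active = Flux at 10 µM at least 3 SD below or above vehicle control mean in one or both replicates; inconclusive = no clear call, values can overlap the other calls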
* marks the source's active call; other numbers are inactive results; ? = inconclusive; . = no result shown.

SMILES | G6PDH CS | PMI act | PMI act hi M6P | ROMK mod | Diaph inh CS | Diaph act CS | ROMK hit retest
COC(=O)N/N=C/c1ccc(OC(=O)c2ccco2)c(OC)c1 | . | . | . | 4.62* | . | . | 0.0735
CSc1ccccc1-c1nnc(-c2ccc(Cl)cc2Cl)o1 | 2.7 | 0.8 | 0.8 | -0.575 | 18.8 | 0.8 | .
O=C(NCCN1CCOCC1)C(=O)NCc1ccco1 | -3.0 | 1 | 1 | 0.171 | 3.0 | 1 | .
O=c1[nH]c(NCCCO)nc2c1C1(CCCC1)Cc1ccccc1-2 | 9.4 | 0.9 | 0.9 | -3.38* | 18.5 | 0.8 | 0.0566*
CCCn1c(=S)[nH]c2cc(C(=O)N3CCCC(C(=O)OCC)C3)ccc2c1=O (centres undefined) | 8.9 | 1 | 1 | -3.23* | 12.6 | 0.9 | 0.0597*
Fc1ccc(Nc2nnc(C(F)(F)F)s2)cc1Cl | . | . | . | . | . | . | 0.0615*
O=C(NCC(=O)N1CCN(S(=O)(=O)c2cccs2)CC1)c1ccc(Cl)cc1 | 3.5 | 1 | 0.9 | -0.243 | 4.4 | 1 | .
O=[N+]([O-])c1ccc2nc(CCCc3nc4ccc([N+](=O)[O-])cc4[nH]3)[nH]c2c1 | 21.1 | 1 | 1.1 | -6.89* | 8.0 | 0.9 | 0.0268*
COc1ccc(N=C2O/C(=C/c3sc(=S)n(CC4CCCO4)c3O)N=C2C#N)cc1 (centres undefined) | . | . | . | . | . | . | 0.0552*
Cc1ccc(NS(=O)(=O)c2ccc(-c3csc(C)n3)s2)c(C)c1 | . | . | . | -11.2* | . | . | 0.0743
c1ccc(-c2csc3ncnc(NCc4ccccn4)c23)cc1 | . | . | . | . | . | . | 0.0558*
O=C(Nc1ccccc1)Nc1ncc([N+](=O)[O-])s1 | 0.8 | 1.1 | 1 | -1.77 | 19.9 | 0.8 | 0.064*
COc1ccc(N=Cc2c(O)c3ccccc3n2C(C)=O)cc1 | . | . | . | . | . | . | 0.0335*
CCCn1c(=O)[nH]c(=O)c2c1nc(-c1ccc(OC)c(Br)c1)n2CCOC | 2.8 | 1 | 0.7 | 0.487 | 12.7 | 0.9 | .
S=c1[nH]c2cc(-c3ccccc3)ccc2o1 | . | . | . | . | . | . | 0.106*
CCOC(=O)CSc1nnc(CNc2ccc(Cl)cc2)n1Cc1ccccc1 | 6.1 | 1.1 | 1.1 | -3.84* | -2.2 | 1 | 0.063*
C=CCNc1nc(-c2ccc(O)c(C(N)=O)c2)cs1 | 3.0 | 0.9 | 0.9 | 0.597 | 33.6 | 0.7 | 0.0822
Cc1c(NC(=O)C(C)OC(=O)CCC2CCCC2)c(=O)n(-c2ccccc2)n1C (centres undefined) | 5.9 | 0.9 | 0.9 | 0.0333 | 8.7 | 0.9 | .
Fc1ccc(N2CCN(c3ncnc4c3nnn4Cc3ccccc3Cl)CC2)cc1 | . | . | . | -2.65* | . | . | 0.0662*
CCOC(=O)CNC(=O)CCCCCC(=O)NCC(=O)OCC | 6.3 | 1 | 1 | 0.0918 | 16.6 | 0.8 | 0.0712
Cn1c(/C(C#N)=C/Nc2ccccn2)nc2ccccc21 | 9.3 | 1 | 1.1 | -0.612 | 0.9 | 1 | .
O=C(CSCc1ccccc1)NNC(=S)Nc1cccc(Cl)c1Cl | -13.1 | 1 | 1 | . | 6.3 | 0.9 | 0.0786
Cc1ccc(S(=O)(=O)N2CCC(=O)N(C(COCc3ccc(Cl)cc3)Cc3ccccc3)CC2)cc1 (centres undefined) | 9.7 | 0.9 | 0.9 | -4.37* | 12.0 | 0.9 | ?
CN1C(=O)[C@@H]2[C@@H]3C[C@@H]([C@H]4ON=C(c5ccc(Cl)cc5Cl)[C@@H]34)[C@@H]2C1=O | 9.1 | 0.8 | 0.9 | . | 12.2 | 0.9 | .
Cc1cc(/C=N/NC(=O)c2ccsc2)c(C)n1-c1cnccn1 | 3.8 | 1.1 | 1 | 0.188 | -1.8 | 1 | 0.0777
SMILES | G6PDH CS | PMI act | PMI act hi M6P | ROMK mod | Diaph inh CS | Diaph act CS | ROMK hit retest
CCOC(=O)/C=c1\s/c(=C\c2ccc3cc(OC)ccc3c2)c(=O)n1CC(=O)NCc1ccc2c(c1)OCO2 | 18.5 | 1 | 1 | -6.03* | -3.6 | 1 | 0.0464*
O=C(NCc1ccco1)C(c1ccc(F)cc1)N(C(=O)Cc1cccs1)c1cccnc1 (centres undefined) | 9.5 | 0.9 | 0.9 | -0.0631 | 11.1 | 0.9 | .
Cc1ccc(C(=O)Nc2ccnc(-c3cccnc3)n2)cc1 | -2.4 | 1 | 1 | 4.57* | 1.1 | 1 | 0.111*
CCOC(=O)C(=O)N1c2ccccc2C(N(C(=O)C(=O)OCC)c2ccccc2)CC1C (centres undefined) | . | . | . | -0.153 | . | . | .
CN1C(=O)c2ccccc2C(C(=O)O)C1c1cccc(Cl)c1 (centres undefined) | -2.2 | 1.1 | 1.1 | 1.57* | 0.5 | 1 | 0.0773
CC1=C(C(=O)OCC2CCCO2)C(c2ccc(F)cc2)NC(=O)N1 (centres undefined) | 7.4 | 1 | 1 | 0.0397 | 36.0 | 0.6 | .
COC(=O)C(CCCCNC(=O)c1ccc([N+](=O)[O-])cc1)NC(=O)c1ccc([N+](=O)[O-])cc1 (centres undefined) | 1.7 | 1 | 1 | 0.383 | 16.3 | 0.8 | .
CCOC(=O)Nc1ccc(S(=O)(=O)NC2CCCCC2)cc1 | 1.5 | 0.9 | 1 | -0.044 | 8.6 | 0.9 | .
O=C(/C=C/NNC(=O)c1ccccc1)c1ccc(Br)cc1 | 2.9 | 1.2 | 1.3 | . | 2.9 | 1 | .
N#CC1=C(SCC(=O)NC23CC4CC(CC(C4)C2)C3)NC(=O)C(C#N)C12CCCCC2 (centres undefined) | 9.8 | 0.8 | 0.8 | -3.69* | 29.4 | 0.7 | 0.0569*
O=C1c2cccc3c([N+](=O)[O-])ccc(c23)C(=O)N1c1ccc(Cl)cn1 | 6.6 | 1 | 0.9 | -3.72* | 43.5 | 0.6 | 0.0476*
C=CCOc1ccc(C=Nc2cccc(Cl)c2)c(O)c1 | 26.4 | 0.8 | 0.8 | -2.86* | 18.3 | 0.8 | 0.0806
O=C(COc1ccc(C(=O)c2ccccc2)cc1)NCC1CCCCC1 | -15.2 | 1 | 1 | -0.135 | 14.7 | 0.9 | .
O=C(O)CC(Cc1ccccc1)C(=O)NCC12CC3CC(CC(C3)C1)C2 (centres undefined) | 15.0 | 1 | 0.9 | -1.6 | 6.8 | 0.9 | .
C/C(=N\Nc1ccc([N+](=O)[O-])cc1)c1ccc(O)cc1 | -1.2 | 0.9 | 0.9 | -4.54* | 20.4 | 0.8 | 0.0532*
